Among the data in ChEMBL document CHEMBL2203183, “Synthesis of N-phenyl-N-(3-(piperidin-1-yl)propyl)benzofuran-2-carboxamides as new selective ligands for sigma receptors” (Bioorg Med Chem, 2012) are Ki and inhibition values, retold here.

Experiment [1] is described as follows: Displacement of [3H]DTG from sigma 2 receptor in rat PC12 cell membrane after 2 hrs by scintillation counting. In kind it is cell membranes. The settings on record: pc-12. On the technique in general: Loss of bound radioactivity is the signal in a displacement assay; it reports binding, not function.
In experiment [2] the target is T1, Muscarinic acetylcholine receptor M4 (Homo sapiens) (UniProt P08173).
T1 sequence (whole entry): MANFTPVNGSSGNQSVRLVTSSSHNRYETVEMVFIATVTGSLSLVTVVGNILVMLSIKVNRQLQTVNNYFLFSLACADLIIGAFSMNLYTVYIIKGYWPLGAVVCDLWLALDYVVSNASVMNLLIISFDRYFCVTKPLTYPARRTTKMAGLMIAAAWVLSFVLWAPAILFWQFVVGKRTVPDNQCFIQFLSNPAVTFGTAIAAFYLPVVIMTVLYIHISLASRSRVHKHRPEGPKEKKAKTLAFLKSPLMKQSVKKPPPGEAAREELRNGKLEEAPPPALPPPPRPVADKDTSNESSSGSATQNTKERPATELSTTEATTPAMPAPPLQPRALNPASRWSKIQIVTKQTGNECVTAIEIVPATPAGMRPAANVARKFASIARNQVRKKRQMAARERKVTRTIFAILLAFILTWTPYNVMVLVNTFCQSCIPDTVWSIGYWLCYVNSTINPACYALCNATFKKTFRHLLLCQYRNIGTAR
As to the kind of experiment: Displacement of [3H]QNB from human recombinant M4 receptor at 10 uM after 1.5 hrs by scintillation counting analysis. The gist of the method: (§1)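 NIMH-PDSP primary screen using membranes from transiently or stably transfected cell lines (e.g., HEK293, COS, CHO, NIH3T3). Compound at 10 μM final. Reference compounds: chlorpromazine (5-HT2A), methysergide (5-HT2B), LY278584 (5-HT3), oxymetazoline (α2A), prazosin (α2C), atropine (M4). Mean % inhibition of radioligand specific binding, N = 4.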

The target in experiment [3] is D(3) dopamine receptor (Homo sapiens) (UniProt P35462). Kind of experiment: Displacement of [3H]N-methylspiperone from dopamine D3 receptor at 10 uM after 1.5 hrs by scintillation counting analysis.
Sequence of D(3) dopamine receptor (Homo sapiens) (P35462 whole entry): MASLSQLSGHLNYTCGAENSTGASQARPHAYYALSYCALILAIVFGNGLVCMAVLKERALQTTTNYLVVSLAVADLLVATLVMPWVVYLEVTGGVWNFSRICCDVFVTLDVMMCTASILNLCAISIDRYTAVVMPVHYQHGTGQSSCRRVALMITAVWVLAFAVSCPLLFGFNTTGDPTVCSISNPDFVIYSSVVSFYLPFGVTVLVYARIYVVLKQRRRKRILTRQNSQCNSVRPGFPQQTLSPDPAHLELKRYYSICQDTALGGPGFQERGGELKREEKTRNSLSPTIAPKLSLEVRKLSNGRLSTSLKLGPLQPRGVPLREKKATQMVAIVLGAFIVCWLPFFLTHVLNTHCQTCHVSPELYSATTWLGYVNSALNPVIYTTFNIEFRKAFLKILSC
Experiment [4] deals with 5-hydroxytryptamine receptor 2A (Homo sapiens) (UniProt P28223). Kind of experiment: Displacement of [3H]ketanserin from human recombinant 5-HT2A receptor at 10 uM after 1.5 hrs by scintillation counting analysis. The procedure, abridged: as §1
Sequence of 5-hydroxytryptamine receptor 2A (Homo sapiens) (P28223 whole entry): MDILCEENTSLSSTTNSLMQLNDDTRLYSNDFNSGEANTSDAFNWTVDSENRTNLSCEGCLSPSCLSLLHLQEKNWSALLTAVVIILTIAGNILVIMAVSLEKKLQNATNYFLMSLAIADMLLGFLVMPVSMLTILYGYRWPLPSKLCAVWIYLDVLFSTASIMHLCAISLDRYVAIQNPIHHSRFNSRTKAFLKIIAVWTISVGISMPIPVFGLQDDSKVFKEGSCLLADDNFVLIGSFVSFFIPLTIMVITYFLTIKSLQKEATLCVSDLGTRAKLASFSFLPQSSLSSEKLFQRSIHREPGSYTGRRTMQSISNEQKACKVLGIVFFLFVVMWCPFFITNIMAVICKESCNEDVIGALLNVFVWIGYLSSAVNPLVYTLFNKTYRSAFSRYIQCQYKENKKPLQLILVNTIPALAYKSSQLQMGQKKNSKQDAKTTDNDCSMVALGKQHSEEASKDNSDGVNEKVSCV
For experiment [5], the target named is T2, Alpha-2C adrenergic receptor (Homo sapiens) (UniProt P18825).
T2 sequence (whole entry): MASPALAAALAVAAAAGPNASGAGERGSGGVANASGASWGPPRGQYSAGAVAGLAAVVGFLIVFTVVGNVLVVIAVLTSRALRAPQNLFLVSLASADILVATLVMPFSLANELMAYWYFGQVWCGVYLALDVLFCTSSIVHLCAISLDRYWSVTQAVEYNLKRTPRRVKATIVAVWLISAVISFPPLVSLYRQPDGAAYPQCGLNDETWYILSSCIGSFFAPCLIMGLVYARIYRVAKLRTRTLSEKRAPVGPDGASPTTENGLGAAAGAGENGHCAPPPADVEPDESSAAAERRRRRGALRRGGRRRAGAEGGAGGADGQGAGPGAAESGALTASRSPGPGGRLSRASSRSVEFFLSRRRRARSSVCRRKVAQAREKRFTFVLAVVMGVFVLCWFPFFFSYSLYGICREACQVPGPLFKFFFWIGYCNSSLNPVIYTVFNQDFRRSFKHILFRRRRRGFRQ
Kind of experiment: Displacement of [3H]clonidine from alpha2C adrenergic receptor at 10 uM after 40 mins by scintillation counting analysis. The procedure, abridged:
as §1

Experiment [6] concerns the target T3, Muscarinic acetylcholine receptor M4 (Homo sapiens, UniProt P08173).
T3 sequence (P08173 whole entry): T1 sequence (whole entry)
As to the kind of experiment: Displacement of [3H]QNB from human recombinant M4 receptor after 1.5 hrs by scintillation counting analysis. The gist of the method: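 Membranes from transiently or stably transfected cell lines, run through the NIMH-PDSP program. [3H]QNB was the radioligand and atropine the reference. […] Competition curves were fitted to a three-parameter logistic to give IC50, converted to Ki by Cheng-Prusoff.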

In experiment [7] the target is T4, 5-hydroxytryptamine receptor 3A (Homo sapiens) (UniProt P46098).
T4 sequence (whole entry): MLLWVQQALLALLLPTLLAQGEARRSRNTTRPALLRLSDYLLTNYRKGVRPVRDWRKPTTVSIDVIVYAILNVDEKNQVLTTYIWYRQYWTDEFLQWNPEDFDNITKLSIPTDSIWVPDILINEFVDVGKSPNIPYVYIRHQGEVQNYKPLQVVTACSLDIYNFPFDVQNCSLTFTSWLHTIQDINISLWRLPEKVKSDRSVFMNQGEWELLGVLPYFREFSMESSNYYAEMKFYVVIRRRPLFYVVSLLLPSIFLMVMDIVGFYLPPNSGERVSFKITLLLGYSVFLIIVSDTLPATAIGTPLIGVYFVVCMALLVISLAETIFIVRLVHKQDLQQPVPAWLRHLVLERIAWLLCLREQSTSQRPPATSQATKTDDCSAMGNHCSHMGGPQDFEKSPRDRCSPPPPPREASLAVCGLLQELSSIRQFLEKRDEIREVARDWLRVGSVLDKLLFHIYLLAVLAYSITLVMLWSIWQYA
Kind of experiment: Displacement of [3H]LY278584 from human recombinant 5-HT3 receptor at 10 uM after 1.5 hrs by scintillation counting analysis. The procedure, abridged:
as §1

Experiment [8] deals with 5-hydroxytryptamine receptor 2B (Homo sapiens) (UniProt P41595). Kind of experiment: Displacement of [3H]LSD from human recombinant 5-HT2B receptor at 10 uM after 1.5 hrs by scintillation counting analysis. The procedure, abridged: as §1
Sequence of 5-hydroxytryptamine receptor 2B (Homo sapiens) (P41595 whole entry): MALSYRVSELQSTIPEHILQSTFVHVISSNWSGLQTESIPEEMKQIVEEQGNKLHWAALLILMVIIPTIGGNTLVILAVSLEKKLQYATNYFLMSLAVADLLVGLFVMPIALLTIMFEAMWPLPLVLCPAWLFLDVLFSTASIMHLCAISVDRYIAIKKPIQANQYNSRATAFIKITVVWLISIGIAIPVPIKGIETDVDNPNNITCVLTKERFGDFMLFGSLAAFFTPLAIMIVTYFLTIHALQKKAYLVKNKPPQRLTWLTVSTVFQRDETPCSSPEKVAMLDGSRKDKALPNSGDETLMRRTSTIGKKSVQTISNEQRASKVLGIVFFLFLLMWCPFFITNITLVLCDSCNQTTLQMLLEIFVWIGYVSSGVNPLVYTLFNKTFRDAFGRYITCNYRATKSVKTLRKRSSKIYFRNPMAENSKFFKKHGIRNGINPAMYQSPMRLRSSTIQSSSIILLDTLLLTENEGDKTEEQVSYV
The next experiment has as its system PC-12. As to the kind of experiment: Displacement of [3H]DTG from sigma 2 receptor in rat PC12 cell membrane at 10 uM after 2 hrs by scintillation counting. The class given is cell membranes.
For experiment [9], the target named is Sigma non-opioid intracellular receptor 1 (Rattus norvegicus) (UniProt Q9R0C9). As to the kind of experiment: Displacement of [3H](+)-pentazocine from sigma 1 receptor in rat brain membrane at 10 uM after 2.5 hrs by scintillation counting. In kind it is cell membranes.
Sequence of Sigma non-opioid intracellular receptor 1 (Rattus norvegicus) (Q9R0C9 whole entry): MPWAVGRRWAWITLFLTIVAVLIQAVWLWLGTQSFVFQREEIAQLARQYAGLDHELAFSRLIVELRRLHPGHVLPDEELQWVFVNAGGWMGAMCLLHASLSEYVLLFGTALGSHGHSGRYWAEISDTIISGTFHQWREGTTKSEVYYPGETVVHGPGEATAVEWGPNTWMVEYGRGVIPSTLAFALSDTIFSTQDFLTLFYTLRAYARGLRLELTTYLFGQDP
Experiment [10] has as its target T5, Alpha-2A adrenergic receptor (Homo sapiens) (UniProt P08913).
T5 sequence (whole entry): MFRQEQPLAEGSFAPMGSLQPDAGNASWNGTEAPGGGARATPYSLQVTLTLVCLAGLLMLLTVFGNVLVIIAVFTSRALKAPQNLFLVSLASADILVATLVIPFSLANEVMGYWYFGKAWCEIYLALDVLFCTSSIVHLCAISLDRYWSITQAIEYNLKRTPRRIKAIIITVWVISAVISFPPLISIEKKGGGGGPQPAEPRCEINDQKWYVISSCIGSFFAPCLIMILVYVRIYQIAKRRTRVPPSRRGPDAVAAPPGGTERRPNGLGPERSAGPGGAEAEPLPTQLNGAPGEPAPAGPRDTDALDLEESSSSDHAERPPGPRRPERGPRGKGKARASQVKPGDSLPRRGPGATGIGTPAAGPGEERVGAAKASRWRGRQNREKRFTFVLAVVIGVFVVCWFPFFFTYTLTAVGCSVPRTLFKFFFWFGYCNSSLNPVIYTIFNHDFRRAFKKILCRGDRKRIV
Kind of experiment: Displacement of [3H]clonidine from alpha2A adrenergic receptor at 10 uM after 40 mins by scintillation counting analysis.

As for `COc1ccc2c(C)c(C(=O)N(CCCN3CCCCC3)c3ccccc3)oc2c1`, the Ki (in general, a measure of affinity in units of concentration, obtained from inhibition or displacement) in experiment [1] is 41 nM; in experiment [6] it was greater than 10000 nM. In addition, the inhibition (as a rule, the drop in the measured response relative to a control, in per cent) in experiment [2] came out at 68.4%; in experiment [3], 40.6%; in [4] it was 61.2%; in experiment [5] it was 49%; in experiment [7] it was 7.3%; in [8] it was 93.9%. The inhibition in the experiment with PC-12 came out at 88.5%; in experiment [9], 97.7%.

For `COc1cc2oc(C(=O)N(CCCN3CCCCC3)c3ccccc3)c(C)c2cc1OC`, the inhibition constant Ki in experiment [1] was determined as 528 nM. Also, the inhibition in experiment [2] was 54.4%; in experiment [3], 38.8%; in experiment [4], 76.6%; in experiment [5], 78.9%; in experiment [7] it was 64.2%; in experiment [8], 43.8%. Also, the values for the inhibition (in the experiment with PC-12; in experiment [9]) were 81.4% and 99.8%, respectively.

In the case of `Cc1c(C(=O)N(CCCN2CCCCC2)c2ccccc2)oc2ccccc12`, in experiment [1], the Ki amounted to 16 nM. The inhibition in experiment [10] amounted to 77.7%; in experiment [2], 43.1%; in [4] it was 18.1%; in experiment [5] it was 61.9%; in experiment [7] it was 2.9%; in experiment [8], 69.2%. In addition, the inhibition in the experiment on PC-12 amounted to 93.5%.
